# According to ChEMBL document CHEMBL4414601 (J Med Chem, 2019):
# What was measured:
# L929 = experiment: Cytotoxicity against mouse L929 cells assessed as reduction in viability by dual luciferase reporter gene assay; format: ADME, cell-based
# [1] = Permeability of compound by PAMPA
# [2] = Aqueous solubility of compound; settings: buffer
# Plasmodium falciparum [3] = experiment: Antiplasmodial activity against Plasmodium falciparum 3D7A erythrocytic stage assessed as reduction in [3H]hypoxanthine incorporation preincubated for 24 hrs followed by [3H]hypoxanthine addition and measured after 24 hrs by microbeta scintillation counting method; format: functional, organism-based
# How it was run: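 Nine threefold serial dilutions from 5 μM top concentration. Incubated 24 h at 37 °C under 5% CO2/5% O2/90% N2, then 0.2 μCi [3H]-hypoxanthine per well for another 24 h. Cells harvested on glass fibre filters and counted. Data normalized to compound-free parasitized RBCs; IC50 fitted.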
# [4] = Lipophilicity, LogD of compound by reverse phase HPLC analysis
# Plasmodium falciparum [5] = experiment: Antiplasmodial activity against […] of Plasmodium falciparum NF54 assessed as reduction in male gametocytes activation preincubated for 48 hrs followed by gametocytes activation and measured after 24 hrs by fluorescence based automated inverted microscopic analysis; format: functional, organism-based
# How it was run: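 Gametocyte activation was triggered by reduced temperature and ookinete medium containing xanthurenic acid. Male exflagellation centres were detected from a 10-frame video, scoring pixel changes caused by flagellar movement shifting surrounding cells.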
# Plasmodium falciparum [6] = experiment: Antiplasmodial activity against […] of Plasmodium falciparum NF54 assessed as reduction in female gametocytes activation preincubated for 48 hrs followed by gametocytes activation and measured after 24 hrs by fluorescence based automated inverted microscopic analysis; format: functional, organism-based
# How it was run: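 NF54 gametocytes were activated by lowered temperature plus ookinete medium with xanthurenic acid and anti-Pfs25-Cy3 antibody (1/2000 final dilution). Cultures were then kept at 26 °C for 24 h in the dark. Activated females were counted by Cy3 anti-Pfs25 fluorescence, with events gated on size, roundness and fluorescence intensity.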
# [7] = Clearance in human liver microsomes at 0.5 uM measured up to 45 mins in presence of NADPH by HPLC-MS/MS analysis; format: ADME, Microsome
# [8] = Clearance in mouse liver microsomes at 0.5 uM measured up to 45 mins in presence of NADPH by HPLC-MS/MS analysis; format: ADME, Microsome
# [9] = Clearance in rat liver microsomes at 0.5 uM measured up to 45 mins in presence of NADPH by HPLC-MS/MS analysis; format: ADME, Microsome
Compound,EC50 (L929),Papp [1],solubility [2],EC50 (Plasmodium falciparum [3]),chromatographic logD [4],EC50 (Plasmodium falciparum [5]),EC50 (Plasmodium falciparum [6]),CLH [7],CLH [8],CLH [9]
Cc1csc(Nc2nccc(-c3sc(C4CCNCC4)nc3-c3ccc(F)cc3)n2)n1,2.2 µM,15 ×10⁻⁶ cm/s,40 µM,3.85 µM,2.99,–,–,–,–,–
CCOc1nccc(Nc2nccc(-c3sc(C4CCNCC4)nc3-c3ccc(F)cc3)n2)n1,2.1 µM,17 ×10⁻⁶ cm/s,35 µM,0.6 µM,3.21,–,–,–,–,–
CCc1nc(N)nc(N)c1-c1ccc(Cl)cc1 [PYRIMETHAMINE],–,–,–,0.1 µM,–,> 10 µM,> 10 µM,–,–,–
O=C(Nc1nc(-c2ccc(F)cc2)c(-c2ccnc(Nc3ccc(N4CCNCC4)cc3)n2)s1)C1CC1,25.7 µM,2 ×10⁻⁶ cm/s,–,> 5 µM,2.53,–,–,–,–,–
C[C@H]1[C@H](OC(=O)CCC(=O)O)O[C@@H]2O[C@@]3(C)CC[C@H]4[C@H](C)CC[C@@H]1[C@@]24OO3 [ARTESUNATE],–,–,–,0.03 µM,–,> 10 µM,> 10 µM,–,–,–
Fc1ccc(-c2nc(C3CCNCC3)oc2-c2ccnc(Nc3ccncn3)n2)cc1,21.4 µM,19 ×10⁻⁶ cm/s,226 µM,> 5 µM,1.79,–,–,–,–,–
CCc1cc(Nc2nccc(-c3sc(C4CCNCC4)nc3-c3ccc(F)cc3)n2)nc(C)c1F,4.3 µM,–,17 µM,2.9 µM,4.92,–,–,–,–,–
O=S(=O)(Nc1nc(-c2ccc(F)cc2)c(-c2ccnc(Nc3ccc(N4CCNCC4)cc3)n2)s1)C1CCNCC1,74.1 µM,3 ×10⁻⁶ cm/s,–,> 5 µM,1.34,–,–,–,–,–
O[C@H]1CC[C@H](Nc2nccc(-c3sc(C4CCNCC4)nc3-c3ccc(F)cc3)n2)CC1,27.5 µM,5.5 ×10⁻⁶ cm/s,287 µM,> 5 µM,2.12,–,–,–,–,–
CN(C)C(CNc1nccc(-c2sc(C3CCNCC3)nc2-c2ccc(F)cc2)n1)C1CC1 (centres undefined),12 µM,3.4 ×10⁻⁶ cm/s,514 µM,2.35 µM,1.68,–,–,–,–,–
OCCNc1nccc(-c2sc(C3CCNCC3)nc2-c2ccc(F)cc2)n1,61.7 µM,1 ×10⁻⁶ cm/s,351 µM,4.05 µM,1.52,–,–,–,–,–
CN1CCC(Nc2nccc(-c3sc(C4CCNCC4)nc3-c3ccc(F)cc3)n2)C1 (centres undefined),37.2 µM,1.7 ×10⁻⁶ cm/s,402 µM,2.72 µM,1.14,–,–,–,–,–
Cc1nc(Nc2nccc(-c3sc(C4CCNCC4)nc3-c3ccc(F)cc3)n2)cc(C2CCC2)c1F,18.6 µM,–,7 µM,> 5 µM,5.52,–,–,–,–,–
c1cc(Nc2nccc(-c3sc(C4CCNCC4)nc3C3CC3)n2)ncn1,43.7 µM,18 ×10⁻⁶ cm/s,139 µM,3.45 µM,1.71,–,–,–,–,–
Fc1ccc(-c2nc(C3CCNCC3)sc2-c2ccnc(N3CCC(CN4CCOCC4)CC3)n2)cc1,12.9 µM,38 ×10⁻⁶ cm/s,355 µM,> 5 µM,3.75,–,–,–,–,–
CCCS(=O)(=O)Nc1nc(-c2ccc(F)cc2)c(-c2ccnc(Nc3ccc(N4CCNCC4)cc3)n2)s1,100 µM,–,–,4.86 µM,2.5,–,–,–,–,–
Cc1nc(Nc2nccc(-c3sc(C4CCNCC4)nc3-c3ccc(F)cc3)n2)ccc1F,5.2 µM,30 ×10⁻⁶ cm/s,16 µM,> 5 µM,3.96,–,–,–,–,–
OC1CCN(c2nccc(-c3sc(C4CCNCC4)nc3-c3ccc(F)cc3)n2)C1 (centres undefined),72.4 µM,6.5 ×10⁻⁶ cm/s,273 µM,> 5 µM,1.92,–,–,–,–,–
COc1cc(Nc2nccc(-c3sc(C4CCNCC4)nc3-c3ccc(F)cc3)n2)cc(C)n1,1.2 µM,19 ×10⁻⁶ cm/s,–,0.38 µM,3.36,–,–,–,–,–
CN1CCN(c2ccc(Nc3nccc(-c4sc(N)nc4-c4ccc(F)cc4)n3)cc2)CC1,2.5 µM,26 ×10⁻⁶ cm/s,8 µM,> 5 µM,3.61,–,–,–,–,–
Fc1ccc(-c2nc(C3CCNCC3)sc2-c2ccnc(NCCN3CCCC3)n2)cc1,38 µM,1 ×10⁻⁶ cm/s,297 µM,3.19 µM,1.13,–,–,–,–,–

Compound,EC50 (L929),Papp [1],solubility [2],EC50 (Plasmodium falciparum [3]),chromatographic logD [4],EC50 (Plasmodium falciparum [5]),EC50 (Plasmodium falciparum [6]),CLH [7],CLH [8],CLH [9]
Fc1ccc(-c2nc(C3CCNCC3)sc2-c2ccnc(N3CCC(N4CCC4)CC3)n2)cc1,25.7 µM,7.2 ×10⁻⁶ cm/s,114 µM,4.25 µM,1.63,–,–,–,–,–
CN1CCN(CCNc2nccc(-c3sc(C4CCNCC4)nc3-c3ccc(F)cc3)n2)CC1,100 µM,1 ×10⁻⁶ cm/s,238 µM,> 5 µM,1.34,–,–,–,–,–
Fc1ccc(-c2nc(C3CCNCC3)sc2-c2ccnc(Nc3ccn(C4CCNCC4)n3)n2)cc1,100 µM,3 ×10⁻⁶ cm/s,131 µM,3.31 µM,1.29,–,–,–,–,–
Nc1nc(-c2ccc(F)cc2)c(-c2ccnc(Nc3ccc(N4CCOCC4)cc3)n2)s1,19.5 µM,3 ×10⁻⁶ cm/s,26 µM,–,4.61,–,–,–,–,–
Oc1cc(Nc2nccc(-c3sc(C4CCNCC4)nc3-c3ccc(F)cc3)n2)ccn1,100 µM,2 ×10⁻⁶ cm/s,–,3.47 µM,1.64,–,–,–,–,–
Nc1nccc(-c2sc(C3CCNCC3)nc2-c2ccc(F)cc2)n1,55 µM,13 ×10⁻⁶ cm/s,467 µM,2.2 µM,1.5,–,–,–,–,–
Fc1ccc(-c2nc(C3CCNCC3)sc2-c2ccnc(NCC3CCCO3)n2)cc1 (centres undefined),17 µM,32 ×10⁻⁶ cm/s,299 µM,> 5 µM,2.77,–,–,–,–,–
Fc1ccc(-c2nc(C3CCNCC3)sc2-c2ccnc(Nc3cccnn3)n2)cc1,3.2 µM,19 ×10⁻⁶ cm/s,123 µM,0.98 µM,2.14,–,–,0.47 mL/min/g,4.42 mL/min/g,0.95 mL/min/g
Fc1ccc(-c2nc(C3CCNCC3)sc2-c2ccnc(N3CCC(N4CCOCC4)CC3)n2)cc1,15.5 µM,27 ×10⁻⁶ cm/s,251 µM,2.37 µM,2.83,–,–,–,–,–
Cc1nccc(Nc2nccc(-c3sc(C4CCNCC4)nc3-c3ccc(F)cc3)n2)n1,2.5 µM,18 ×10⁻⁶ cm/s,47 µM,0.81 µM,2.43,–,–,–,–,–
Fc1ccc(-c2nc(C3CCNCC3)sc2-c2ccnc(Nc3ccccn3)n2)cc1,6.2 µM,33 ×10⁻⁶ cm/s,56 µM,2.41 µM,2.96,–,–,–,–,–
COCCNc1nccc(-c2sc(C3CCNCC3)nc2-c2ccc(F)cc2)n1,33.9 µM,30 ×10⁻⁶ cm/s,235 µM,> 5 µM,2.45,–,–,–,–,–
Cc1cc(Nc2nccc(-c3sc(C4CCNCC4)nc3-c3ccc(F)cc3)n2)nn1C,5.1 µM,20 ×10⁻⁶ cm/s,146 µM,> 5 µM,2.52,–,–,–,–,–
Fc1ccc(-c2nc(C3CCNCC3)sc2-c2ccnc(NCCN3CCOCC3)n2)cc1,–,17 ×10⁻⁶ cm/s,408 µM,> 5 µM,2.02,–,–,–,–,–
CN(C)CCNc1nccc(-c2sc(C3CCNCC3)nc2-c2ccc(F)cc2)n1,100 µM,2.4 ×10⁻⁶ cm/s,244 µM,3.11 µM,1.07,–,–,–,–,–
Cc1nnc(Nc2nccc(-c3sc(C4CCNCC4)nc3-c3ccc(F)cc3)n2)s1,4.4 µM,8 ×10⁻⁶ cm/s,74 µM,4.44 µM,2.02,–,–,–,–,–
CCOC(=O)N1CCC(c2nc(-c3ccc(F)cc3)c(-c3ccnc(Nc4ccc(N5CCN(C)CC5)cc4)n3)s2)CC1,6.5 µM,41 ×10⁻⁶ cm/s,23 µM,> 5 µM,6.66,–,–,–,–,–
Fc1ccc(-c2nc(C3CCNCC3)sc2-c2ccnc(N3CCCC3)n2)cc1,13.8 µM,46 ×10⁻⁶ cm/s,374 µM,> 5 µM,3.71,–,–,–,–,–
CN1CCC(C(=O)Nc2nc(-c3ccc(F)cc3)c(-c3ccnc(Nc4ccc(N5CCNCC5)cc4)n3)s2)CC1,7.8 µM,1 ×10⁻⁶ cm/s,11 µM,1.46 µM,2.2,0.63 µM,1.31 µM,0.4 mL/min/g,0.48 mL/min/g,0.46 mL/min/g
Fc1ccc(-c2nc(N3CCOCC3)sc2-c2ccnc(Nc3ccc(N4CCNCC4)cc3)n2)cc1,3.3 µM,28 ×10⁻⁶ cm/s,38 µM,1.62 µM,3.99,1.12 µM,1.07 µM,0.4 mL/min/g,0.48 mL/min/g,0.59 mL/min/g
